According to ChEMBL document CHEMBL1144528, “Synthesis of 8-thiabicyclo[3.2.1]octanes and their binding affinity for the dopamine and serotonin transporters” (Bioorg Med Chem, 2007):

Tests used:
[1] = target: Transporter (Macaca mulatta, UniProt Q7JHP9); experiment: Displacement of [3H]WIN-35428 from DAT in rhesus monkey caudate-putamen; assay type: tissue-based
Summary of the method: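 Rhesus or cynomolgus caudate-putamen membranes (4 mg original wet weight/mL) in 50 mM Tris·HCl pH 7.4, 100 mM NaCl. Incubated 2 h at 0-4 °C with 0.3 nM [3H]WIN35,428 and a range of drug concentrations. Filtered on 0.1% BSA-soaked glass fibre filters and scintillation counted. Nonspecific binding defined with 30 μM (-)-cocaine. IC50 is the mean of ≥2 experiments in different brains, each in triplicate.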

[2] = target: Sodium-dependent serotonin transporter (Macaca mulatta, UniProt Q9MYX0); experiment: Displacement of [3H]citalopram from SERT in rhesus monkey caudate-putamen; assay type: tissue-based
Summary of the method: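 Caudate-putamen membranes from rhesus or cynomolgus monkey (4 mg original wet weight/mL) in 50 mM Tris·HCl pH 7.4 with 100 mM NaCl. Incubated with 1 nM [3H]citalopram and a range of test drug concentrations for 2 h at 0-4 °C. Filtered over glass fibre filters pre-soaked in 0.1% polyethyleneimine, then scintillation counted. IC50 is the mean of ≥2 independent experiments in different brains, each in triplicate.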

[3] = species: Macaca mulatta; experiment: Selectivity for rhesus monkey DAT over rhesus monkey SERT
Summary of the method: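 Ratio of SERT IC50 ([3H]citalopram binding) to DAT IC50 ([3H]WIN35,428 binding), both measured in monkey caudate-putamen membranes.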

Sequence of Sodium-dependent serotonin transporter (Q9MYX0 whole entry): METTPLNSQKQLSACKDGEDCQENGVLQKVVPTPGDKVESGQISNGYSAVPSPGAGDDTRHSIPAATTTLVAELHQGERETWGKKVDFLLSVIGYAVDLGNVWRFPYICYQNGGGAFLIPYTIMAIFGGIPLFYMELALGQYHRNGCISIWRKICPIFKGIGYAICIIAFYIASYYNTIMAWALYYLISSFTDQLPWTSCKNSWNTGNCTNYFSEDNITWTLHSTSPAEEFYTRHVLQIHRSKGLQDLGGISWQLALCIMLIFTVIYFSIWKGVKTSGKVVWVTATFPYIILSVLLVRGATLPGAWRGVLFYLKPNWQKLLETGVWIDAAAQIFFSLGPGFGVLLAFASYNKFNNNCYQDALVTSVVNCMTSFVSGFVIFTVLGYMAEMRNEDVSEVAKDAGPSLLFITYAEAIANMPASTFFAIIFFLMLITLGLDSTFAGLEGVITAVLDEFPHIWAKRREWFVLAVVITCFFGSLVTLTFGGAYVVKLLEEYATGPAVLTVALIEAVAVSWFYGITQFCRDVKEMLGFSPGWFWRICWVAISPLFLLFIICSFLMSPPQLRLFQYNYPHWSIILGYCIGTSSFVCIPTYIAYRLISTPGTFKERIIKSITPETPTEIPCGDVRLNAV
Sequence of Transporter (Q7JHP9 whole entry): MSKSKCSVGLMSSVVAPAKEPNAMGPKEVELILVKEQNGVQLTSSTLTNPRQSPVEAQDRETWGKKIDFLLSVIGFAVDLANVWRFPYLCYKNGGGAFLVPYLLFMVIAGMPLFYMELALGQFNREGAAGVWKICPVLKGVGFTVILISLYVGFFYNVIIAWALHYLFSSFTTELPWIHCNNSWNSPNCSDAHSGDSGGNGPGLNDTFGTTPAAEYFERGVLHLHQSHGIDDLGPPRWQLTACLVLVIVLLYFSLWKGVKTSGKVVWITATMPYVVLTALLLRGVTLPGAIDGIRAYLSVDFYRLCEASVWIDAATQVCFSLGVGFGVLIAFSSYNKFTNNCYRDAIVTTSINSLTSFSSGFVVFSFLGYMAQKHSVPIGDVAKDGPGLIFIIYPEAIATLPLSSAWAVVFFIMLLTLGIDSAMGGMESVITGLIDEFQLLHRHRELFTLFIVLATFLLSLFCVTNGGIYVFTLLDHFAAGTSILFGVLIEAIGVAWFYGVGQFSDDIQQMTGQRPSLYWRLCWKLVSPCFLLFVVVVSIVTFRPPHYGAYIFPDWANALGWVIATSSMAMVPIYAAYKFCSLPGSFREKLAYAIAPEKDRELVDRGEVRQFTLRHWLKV

| SMILES | IC50 [1] | IC50 [2] | Ratio IC50 [3] |
| --- | --- | --- | --- |
| COC(=O)[C@@H]1C2CCC(C[C@@H]1c1ccc(Cl)c(Cl)c1)O2 (stereo partly drawn) | 3.3 nM | 6.5 nM | 2 |
| COC(=O)[C@@H]1C2CCC(C[C@H]1c1ccc(F)cc1)S2 (stereo partly drawn) | 59 nM | > 11000 nM | > 186 |
| COC(=O)C1=C(c2ccc(Cl)c(Cl)c2)CC2CC[C@H]1S2 | 2.5 nM | 2600 nM | 1040 |
| COC(=O)[C@@H]1C2CCC(C[C@@H]1c1ccc(Br)cc1)S2 (stereo partly drawn) | 6 nM | 14 nM | 2.3 |
| COC(=O)[C@@H]1C2CCC(C[C@@H]1c1ccc(Cl)c(F)c1)S2 (stereo partly drawn) | 6 nM | 17 nM | 3 |
| COC(=O)C1=C(c2ccc3ccccc3c2)CC2CCC1S2 (stereo not drawn) | 8 nM | > 1000 nM | > 163 |
| COC(=O)C1=C(c2ccc(Cl)c(Cl)c2)CC2CC[C@H]1O2 | 4.6 nM | 2120 nM | 460 |
| COC(=O)C1=C(c2ccc(Cl)c(Cl)c2)CC2CC[C@@H]1S2 | 5 nM | 4000 nM | 800 |
| COC(=O)C1=C(c2ccc(F)c(Cl)c2)CC2CCC1S2 (stereo not drawn) | 7.6 nM | > 6000 nM | > 789 |
| COC(=O)[C@@H]1C2CCC(C[C@H]1c1ccc(F)c(F)c1)[S+]2[O-] (stereo partly drawn) | 89 nM | > 69000 nM | > 775 |
| COC(=O)C1=C(c2ccc(Cl)c(Cl)c2)CC2C[C@@H](O)[C@@H]1N2C | 265 nM | 1590 nM | – |
| COC(=O)[C@@H]1[C@H]2[C@H](O)CC(C[C@@H]1c1ccc(Cl)c(Cl)c1)N2C | 0.3 nM | 15 nM | 50 |
| COC(=O)[C@@H]1[C@@H]2CCC(C[C@@H]1c1ccc(Cl)c(Cl)c1)O2 | 47 nM | 58 nM | 1.2 |
| COC(=O)[C@@H]1C2CCC(C[C@H]1c1ccc(Cl)cc1)S2 (stereo partly drawn) | 11 nM | 1000 nM | > 91 |
| COC(=O)C1=C(c2ccc(Cl)c(Cl)c2)CC2CC[C@H]1N2C | 1.2 nM | 867 nM | 723 |
| COC(=O)C1=C(c2ccc(I)cc2)CC2CCC1S2 (stereo not drawn) | 6.7 nM | > 8000 nM | > 1300 |
| COC(=O)C1=C(c2ccc(Cl)c(F)c2)CC2CCC1S2 (stereo not drawn) | 10 nM | > 50000 nM | > 5000 |
| COC(=O)[C@@H]1C2CCC(C[C@H]1c1ccccc1)S2 (stereo partly drawn) | 140 nM | > 8000 nM | > 57 |
| COC(=O)[C@@H]1C2CCC(C2)C[C@@H]1c1ccc(Cl)c(Cl)c1 (stereo partly drawn) | 9.6 nM | 33 nM | 3.4 |
| COC(=O)[C@@H]1C2CCC(C[C@H]1c1ccc(Cl)c(F)c1)[S+]2[O-] (stereo partly drawn) | 17 nM | > 14000 nM | > 824 |
| COC(=O)[C@@H]1C2CCC(C[C@@H]1c1ccc(F)c(F)c1)S2 (stereo partly drawn) | 32 nM | 235 nM | 7 |
| COC(=O)C1=C(c2ccc(Cl)c(Cl)c2)CC2CCC1O2 (stereo not drawn) | 10 nM | 6000 nM | 600 |

| SMILES | IC50 [1] | IC50 [2] | Ratio IC50 [3] |
| --- | --- | --- | --- |
| COC(=O)[C@@H]1C2CCC(C[C@H]1c1ccc(I)cc1)S2 (stereo partly drawn) | 9 nM | 70 nM | 8 |
| COC(=O)[C@@H]1C2CCC(C[C@@H]1c1ccc(Cl)c(F)c1)[S+]2[O-] (stereo partly drawn) | 14 nM | > 4000 nM | > 286 |
| COC(=O)[C@@H]1[C@H]2[C@H](O)CC(C[C@H]1c1ccc(Cl)c(Cl)c1)N2C | 0.76 nM | 1220 nM | 1610 |
| COC(=O)[C@@H]1C2CCC(C[C@H]1c1ccc(F)c(Cl)c1)[S+]2[O-] (stereo partly drawn) | 23 nM | > 31000 nM | > 1350 |
| COC(=O)C1=C(c2ccc(F)cc2)CC2CCC1S2 (stereo not drawn) | 220 nM | > 30000 nM | > 127 |
| COC(=O)[C@@H]1C2CCC(C[C@@H]1c1ccc(F)c(Cl)c1)S2 (stereo partly drawn) | 6.7 nM | 370 nM | 55 |
| COC(=O)[C@@H]1C2CCC(C[C@H]1c1ccc(Cl)c(Cl)c1)[S+]2[O-] (stereo partly drawn) | 7.8 nM | > 3000 nM | > 346 |
| COC(=O)[C@@H]1C2CCC(C[C@@H]1c1ccc(Cl)c(Cl)c1)S2 (stereo partly drawn) | 5.7 nM | 8 nM | 1.5 |
| COC(=O)C1=C(c2ccccc2)CC2CCC1S2 (stereo not drawn) | 910 nM | > 10000 nM | > 11 |
| COC(=O)[C@@H]1C2CCC(C[C@H]1c1ccc(F)c(Cl)c1)S2 (stereo partly drawn) | 7.1 nM | 480 nM | 68 |
| COC(=O)[C@@H]1[C@@H]2[C@H](O)CC(C[C@H]1c1ccc(Cl)c(Cl)c1)N2C | 482 nM | 5300 nM | 11 |
| COC(=O)[C@@H]1[C@@H]2CCC(C[C@H]1c1ccc(Cl)c(Cl)c1)O2 | 56 nM | 2860 nM | 51 |
| COC(=O)[C@@H]1C2CCC(C[C@H]1c1ccc(Cl)c(F)c1)S2 (stereo partly drawn) | 7 nM | 702 nM | 100 |
| COC(=O)[C@@H]1C2CCC(C[C@H]1c1ccc(F)c(F)c1)S2 (stereo partly drawn) | 11.3 nM | 1000 nM | 88 |
| COC(=O)C1=C(c2ccccc2)CC2CCC1[S+]2[O-] (stereo not drawn) | 6000 nM | > 10000 nM | > 1.6 |
| COC(=O)[C@@H]1C2CCC(C[C@H]1c1ccc(Cl)c(Cl)c1)O2 (stereo partly drawn) | 3.1 nM | 64.5 nM | 21 |
| COC(=O)[C@H]1[C@@H](c2ccc(Cl)c(Cl)c2)CC2CC[C@H]1O2 | 3.3 nM | 4.7 nM | 1.4 |
| COC(=O)[C@@H]1C2CCC(C[C@@H]1c1ccccc1)S2 (stereo partly drawn) | 117 nM | > 3000 nM | > 29 |
| COC(=O)[C@@H]1C2CCC(C[C@H]1c1ccccc1)[S+]2[O-] (stereo partly drawn) | 1000 nM | 100000 nM | 100 |
| COC(=O)[C@H]1[C@@H](c2ccc(Cl)c(Cl)c2)CC2CC[C@H]1S2 | 2 nM | 3 nM | 1.5 |
| COC(=O)[C@@H]1C2CCC(C[C@H]1c1ccc3ccccc3c1)S2 (stereo partly drawn) | 8 nM | 36 nM | 4.5 |
| COC(=O)[C@@H]1C2CCC(C[C@@H]1c1ccc(I)cc1)S2 (stereo partly drawn) | 14 nM | 10 nM | 0.7 |

| SMILES | IC50 [1] | IC50 [2] | Ratio IC50 [3] |
| --- | --- | --- | --- |
| COC(=O)[C@@H]1C2CCC(C[C@@H]1c1ccc(F)cc1)S2 (stereo partly drawn) | 38 nM | 494 nM | 13 |
| COC(=O)[C@@H]1C2CCC(C[C@@H]1c1ccc(Cl)c(Cl)c1)[S+]2[O-] (stereo partly drawn) | 5.3 nM | 120 nM | 23 |
| COC(=O)C1=C(c2ccc(Cl)c(Cl)c2)CC2CCC1S2 (stereo not drawn) | 4.5 nM | > 3000 nM | > 800 |
| COC(=O)[C@@H]1[C@@H]2CCC(C[C@H]1c1ccc(Cl)c(Cl)c1)S2 | 10 nM | 139 nM | 14 |
| COC(=O)C1=C(c2ccc(Cl)c(Cl)c2)CC2C[C@@H](O)[C@H]1N2C | 7.4 nM | 5370 nM | – |
| COC(=O)[C@@H]1C2CCC(C[C@H]1c1ccc(Br)cc1)S2 (stereo partly drawn) | 6 nM | 342 nM | 57 |
| COC(=O)[C@@H]1[C@H]2CCC(C[C@H]1c1ccc(Cl)c(Cl)c1)S2 | 4.9 nM | 39 nM | 8 |
| COC(=O)[C@@H]1C2CCC(C[C@@H]1c1ccc(Cl)cc1)S2 (stereo partly drawn) | 9.6 nM | 33 nM | 3.4 |
| COC(=O)C1=C(c2ccc(Br)cc2)CC2CCC1S2 (stereo not drawn) | 9.1 nM | > 25000 nM | > 2750 |
| COC(=O)[C@H]1[C@@H](c2ccc(Cl)c(Cl)c2)CC2CC[C@H]1N2C | 1.1 nM | 2.5 nM | 2.2 |
| COC(=O)[C@@H]1C2CCC(C2)C[C@H]1c1ccc(Cl)c(Cl)c1 (stereo partly drawn) | 13 nM | 166 nM | 13 |
| COC(=O)C1=C(c2ccc(F)c(F)c2)CC2CCC1S2 (stereo not drawn) | 75 nM | > 10000 nM | > 133 |
| COC(=O)[C@@H]1[C@H]2CCC(C[C@H]1c1ccc(Cl)c(Cl)c1)O2 | 2.3 nM | 31 nM | 13 |
| COC(=O)C1=C(c2ccc(Cl)c(Cl)c2)CC2CC[C@@H]1O2 | 58 nM | 46700 nM | 805 |
| COC(=O)C1=C(c2ccc(Cl)c(Cl)c2)CC2CCC1C2 (stereo not drawn) | 7.1 nM | 5160 nM | 727 |
| COC(=O)C1=C(c2ccc(Cl)c(Cl)c2)CC2CC[C@@H]1N2C | 490 nM | 1900 nM | 4 |
| COC(=O)[C@@H]1[C@@H]2[C@H](O)CC(C[C@@H]1c1ccc(Cl)c(Cl)c1)N2C | 2690 nM | 139 nM | 0.05 |
| COC(=O)[C@@H]1[C@H]2CCC(C[C@H]1c1ccc(Cl)c(Cl)c1)N2C | 0.4 nM | 27 nM | 68 |
| COC(=O)[C@@H]1C2CCC(C[C@@H]1c1ccc3ccccc3c1)S2 (stereo partly drawn) | 16 nM | 13 nM | 0.8 |
| COC(=O)C1=C(c2ccc(Cl)cc2)CC2CCC1S2 (stereo not drawn) | 13 nM | > 10000 nM | > 770 |
| COC(=O)[C@@H]1C2CCC(C[C@H]1c1ccc(Br)cc1)[S+]2[O-] (stereo partly drawn) | 14 nM | > 24000 nM | > 1710 |
